Broadly, the IC50 is the concentration at which inhibition is half-maximal. A high value points to weaker potency. In general, Km refers to the concentration of substrate that gives half-maximal velocity. The term Vmax denotes the top rate of the reaction or transport when substrate is in excess. One may read the kcat/Km as the turnover number divided by the Michaelis constant.

The test system of one data set is THP-1. Description: Cytotoxicity against human THP1 cells after 6 days by Alamar blue assay. It is filed as cell-based. The following applies: THP-1, 144 h. A digest of the protocol: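 THP-1 cells were grown in RPMI 1640 with 10% tetracycline-free FCS and 20 mM HEPES. They were seeded at 1 × 10^4 ml−1 across a range of compound concentrations and incubated 6 days at 37°C, 5% CO2.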
Background: Alamar Blue is a resazurin reagent that responds to reducing activity.

Data set [1] deals with Trypanosoma brucei. Description: Antiparasitic activity against Trypanosoma brucei BSF after 3 days by Alamar blue assay. It is filed as functional, organism-based. Particulars: 72 h. In a few lines: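 BSF trypomastigotes (MITat 427, clone 221a) were seeded at 1 × 10^3 ml−1 in modified Iscove's medium with tetracycline-free FCS, across a range of compound concentrations. Plates ran 3 days at 37°C, then Alamar blue was added for 16 h. Fluorescence was read at ex 530/em 585 nm and IC50 determined.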

Data set [2] in a line: Therapeutic index, ratio of IC50 against human THP1 cells to IC50 against Trypanosoma brucei. It is filed as cell-based, THP-1. The following applies: read-out: Ratio IC50. A digest of the protocol: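 Index was calculated as THP-1 IC50 divided by T. brucei BSF IC50. THP-1 IC50 came from 6-day Alamar blue assays, and parasite IC50 from 3-day Alamar blue assays, both at 37°C.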

Data set [3] has as its system Trypanosoma brucei.
Data set [4] has as its system Trypanosoma brucei. Particulars: 100 uM.
Data set [5] deals with Trypanosoma brucei. The source holds these as a separate data set.
Data set [6] has as its system Trypanosoma brucei. Description: Antiparasitic activity against Trypanosoma brucei BSF overexpressing NTR gene after 3 days by Alamar blue assay. It is filed as functional, organism-based. Particulars: 72 h. In a few lines: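 Parasite lines were heterozygous NTR+/− (kept on 2 μg ml−1 puromycin) or TbNTR-overexpressing (kept on 2.5 μg ml−1 hygromycin plus 1 μg ml−1 phleomycin). Tetracycline at 1 μg ml−1 was added for induction where appropriate. Cells were seeded at 1 × 10^3 ml−1 and grown 3 days at 37°C, followed by Alamar blue for 16 h. Fluorescence IC50s were compared with control cells.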

As to `NP(=O)(OCc1c(F)cc([N+](=O)[O-])cc1F)N(CCCl)CCCl` (configuration not stated), the IC50 with THP-1 was 6.9 µM; with Trypanosoma brucei [1], 0.007 µM.
For the compound `Cc1cc(COP(N)(=O)N(CCCl)CCCl)ccc1[N+](=O)[O-]` (configuration not stated), the IC50 in the data set on THP-1 is 64.8 µM; in the data set with Trypanosoma brucei [1], 1.8 µM. Besides, in data set [2], the selectivity ratio is 36.
Consider `CC(OP(N)(=O)N(CCCl)CCCl)c1ccc([N+](=O)[O-])cc1` (configuration not stated), for which the IC50 was determined as 64.8 µM in the data set with THP-1 and 1.8 µM in the data set with Trypanosoma brucei [1]. Further, the selectivity ratio in data set [2] came to 36.
As to `O=[N+]([O-])c1ccc([C@@H]2CCN[P@@](=O)(N(CCCl)CCCl)O2)cc1`, the 50% inhibitory concentration (IC50) is 64.8 µM in the data set with THP-1 and 1.8 µM in the data set on Trypanosoma brucei [1]. For the same compound, in data set [2], the selectivity ratio was 36.
As to `NP(=O)(OCc1ccc([N+](=O)[O-])cc1Cl)N(CCCl)CCCl` (configuration not stated), the IC50 in the data set with THP-1 was determined as 10 µM; in the data set on Trypanosoma brucei [1] it was 0.008 µM.
As for `NP(=O)(OCc1ccccc1[N+](=O)[O-])N(CCCl)CCCl` (configuration not stated), the IC50 with THP-1 turned out to be 64.8 µM; in the data set on Trypanosoma brucei [1], 1.8 µM. The selectivity ratio in data set [2] worked out at 36.
Take `CC(C)(C(=O)N[C@@H]1CCN[P@@](=O)(N(CCCl)CCCl)O1)c1ccccc1[N+](=O)[O-]`: the IC50 with THP-1 amounted to 64.8 µM; in the data set with Trypanosoma brucei [1] it was 1.8 µM. Besides, the selectivity ratio in data set [2] is 36.
Take `CC1CS(=O)(=O)CCN1/N=C/c1ccc([N+](=O)[O-])o1` (configuration not stated) [NIFURTIMOX]: the half-inhibitory concentration (IC50) was 64.8 µM with THP-1 and 1.8 µM in the data set on Trypanosoma brucei [1]. In addition, in the data set with Trypanosoma brucei [3], the Km stood at 53.1 µM. Moreover, in the data set with Trypanosoma brucei [4], the Vmax was 423 nmol/min. For the same compound, in the data set with Trypanosoma brucei [5], the kcat/Km was found to be 3.4 M⁻¹ s⁻¹. Also, the selectivity ratio in data set [2] is 36.
Turning to `COc1cc([N+](=O)[O-])ccc1COP(N)(=O)N(CCCl)CCCl` (configuration not stated), the IC50 in the data set on THP-1 was 33.5 µM; in the data set with Trypanosoma brucei [1] it was 1.2 µM. The selectivity ratio in data set [2] came to 28.
The corresponding values for `NP(=O)(OCc1ccc([N+](=O)[O-])c(F)c1)N(CCCl)CCCl` (configuration not stated) are 17.6 µM, 3.2 µM and 6.
In the case of `NP(=O)(OCc1ccc([N+](=O)[O-])cc1)N(CCCl)CCCl` (configuration not stated), the IC50 amounted to 66 µM in the data set with THP-1 and 3.4 µM with Trypanosoma brucei [1].
Consider `O=[N+]([O-])c1ccc([C@@H]2CCN[P@](=O)(N(CCCl)CCCl)O2)cc1`, for which the figures for the 50% inhibitory concentration (IC50) in the data set with THP-1 and with Trypanosoma brucei [1] were 64.8 µM and 1.8 µM, respectively. In addition, the selectivity ratio in data set [2] came out at 36.
In the case of `O=[N+]([O-])c1ccc([C@@H]2CCO[P@](=O)(N(CCCl)CCCl)N2)cc1`, the figures for the IC50 in the data set on THP-1 and with Trypanosoma brucei [1] were 64.8 µM and 1.8 µM, respectively. Further, in data set [2], the selectivity ratio turned out to be 36.
The corresponding values for `O=[N+]([O-])c1ccc([C@@H]2CCN[P@](=O)(N(CCCl)CCCl)N2)cc1` are 64.8 µM, 1.8 µM and 36.
On to `NP(=O)(OCc1ccc([N+](=O)[O-])cc1C(F)(F)F)N(CCCl)CCCl` (configuration not stated), for which the IC50 with THP-1 stood at 19 µM; in the data set with Trypanosoma brucei [1], 0.149 µM.
In the case of `NP(=O)(OCc1cccc([N+](=O)[O-])c1)N(CCCl)CCCl` (configuration not stated), the IC50 amounted to 64.8 µM with THP-1 and 1.8 µM with Trypanosoma brucei [1]. Also, the selectivity ratio in data set [2] was 36.
With `COc1cc(COP(N)(=O)N(CCCl)CCCl)ccc1[N+](=O)[O-]` (configuration not stated), the values for the IC50 in the data set with THP-1 and in the data set with Trypanosoma brucei [1] were 64.8 µM and 1.8 µM, respectively. Moreover, in data set [2], the selectivity ratio was 36.
On the same counts, the results for `CC(C)(C(=O)N[C@@H]1CCN[P@](=O)(N(CCCl)CCCl)O1)c1ccccc1[N+](=O)[O-]` are 64.8 µM, 1.8 µM and 36.
For `O=[N+]([O-])c1ccc([C@@H]2CCN[P@@](=O)(N(CCCl)CCCl)N2)cc1`, the figures for the IC50 in the data set on THP-1 and in the data set on Trypanosoma brucei [1] were 64.8 µM and 1.8 µM, respectively. Besides, the selectivity ratio in data set [2] worked out at 36.
In the data set with Trypanosoma brucei [6], `Nc1nc(N)nc(Nc2ccc([As]3SCC(CO)S3)cc2)n1` (configuration not stated) [MELARSOPROL] had an IC50 of 4 µM.
`O=[N+]([O-])c1ccc([C@@H]2CCO[P@@](=O)(N(CCCl)CCCl)N2)cc1`: the IC50 in the data set with THP-1 is 64.8 µM; with Trypanosoma brucei [1], 1.8 µM. In addition, the selectivity ratio in data set [2] came out at 36.
Take `NP(=O)(OCc1ccc([N+](=O)[O-])cc1F)N(CCCl)CCCl` (configuration not stated): the values for the IC50 in the data set with THP-1 and with Trypanosoma brucei [1] were 20.3 µM and 0.268 µM, respectively.

For the origin of these results see ChEMBL document CHEMBL1255389, “Exploiting the drug-activating properties of a novel trypanosomal nitroreductase” (Antimicrob Agents Chemother, 2010).
